Results collected from several papers.
Lines come from different studies, so protocols differ.
Target: Casein kinase I isoform gamma-2 (CSNK1G2, Homo sapiens, UniProt P78368)

SMILES	test	conditions	remaining binding
O=C(NCCCN1CCOCC1)c1ccc(Nc2nccc(-c3cc4ccccc4s3)n2)cc1	binding, competition with immobilised ligand	1 µM	100%
C[C@H]1CCN(c2nccc(-c3cnn4ncccc34)n2)C1	binding	1 µM	64%
COc1cnc(Nc2cccc(S(N)(=O)=O)c2)nc1N1CCN(c2ccccc2)CC1	binding, competition with immobilised ligand	1 µM	100%
F[C@@H]1CCN(c2nccc(-c3cnn4ncccc34)n2)C1	binding	1 µM	74%
N#CC1(c2ccccn2)CCN(Cc2cc(C(=O)N3CCCC3)c(=O)n3ccccc23)CC1	cell-free assay, competition with immobilised ligand	1 µM	76%
CNC(=O)[C@@H]1CC[C@@H](n2c(-c3ccc4cnccc4c3)nc3ccc(C(=O)NCc4cccc(C(N)=O)c4)cc32)C1	binding, competition with immobilised ligand	1 µM	97%
CCN1CCN(Cc2ccc(C(=O)Nc3ccc(C)c(Oc4ccc5c(c4)CC(=O)N5)c3)cc2C(F)(F)F)CC1	binding, competition with immobilised ligand	1 µM	100%
O=C(c1ccc(Nc2nccc(-c3cc4ccccc4s3)n2)cc1)N1CCC(N2CCCC2)CC1	binding, competition with immobilised ligand	1 µM	94%
CN(C)c1ncc(F)c(-c2cnn3ncccc23)n1	binding	1 µM	90%
CNCc1ccccc1-c1csc([C@@H](C)Nc2nc(C)nc3cc(OC)c(OC)cc23)c1	cell-free assay, competition with immobilised ligand	1 µM	98%
c1cnn2ncc(-c3ccnc(N4CCC45COC5)n3)c2c1	binding	1 µM	77%
COc1ccc2c(c1)O[C@@H](c1ccc(OC)c(OC)c1)C[C@H]2NC(=O)C1(c2ccc3c(c2)OC(F)(F)O3)CC1	cell-free assay, competition with immobilised ligand	1 µM	88%
Cc1cnn2ncc(-c3ccnc(N(C)C)n3)c2c1	binding	1 µM	100%
N#Cc1ccccc1CSc1nnc2c(n1)[nH]c1ccccc12	binding, competition with immobilised ligand	10 µM	81%
CCS(=O)(=O)c1cc2cc(C[C@](O)(CC(C)(C)c3ccc(F)cc3C(N)=O)C(F)(F)F)[nH]c2cn1	cell-free assay, competition with immobilised ligand	1 µM	93%
O=C(NCC1CCOCC1)c1n[nH]cc1NC(=O)c1c(F)cccc1F	binding, competition with immobilised ligand	1 µM	83%
CC1=C(C#N)C(c2ccc3c(c2)c(NC(=O)c2ccccc2C)nn3C)C(C#N)=C(C)N1	cell-free assay, competition with immobilised ligand	1 µM	95%
N[C@@H]1CCN(c2nccc(-c3cnn4ncccc34)n2)C1	binding	1 µM	82%
CN([C@@H]1CCc2c(CC(=O)O)c3cc(S(C)(=O)=O)ccc3n2C1)S(=O)(=O)c1ccc(F)cc1	cell-free assay, competition with immobilised ligand	1 µM	100%
Cc1cnc(Nc2ccc(C(=O)N3CCC(N4CCCC4)CC3)cc2)nc1-c1cc2ccccc2s1	binding, competition with immobilised ligand	1 µM	100%
